Measurements reported in ChEMBL document CHEMBL2331332 (J Med Chem, 2013).
The source made the active and inactive calls. No cut-off for these calls is given here.

Assays:
[1] = target: T1, Prostaglandin E synthase (Homo sapiens) (UniProt O14684); assay: Inhibition of microsomal PGES-1 (unknown origin) expressed in Escherichia coli using PGH2 as substrate assessed as inhibition of PGE2 formation at 10 uM by reversed phase HPLC analysis
T1 sequence (whole entry): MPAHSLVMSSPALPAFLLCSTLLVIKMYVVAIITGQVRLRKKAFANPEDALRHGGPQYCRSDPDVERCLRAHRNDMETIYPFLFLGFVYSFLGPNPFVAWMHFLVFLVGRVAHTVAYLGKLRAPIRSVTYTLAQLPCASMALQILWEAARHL

[2] = target: T1, Prostaglandin E synthase (Homo sapiens); assay: Inhibition of full-length microsomal PGES-1 (unknown origin) expressed in Escherichia coli Rosetta(DE3) using PGH2 as substrate assessed as PGH2 conversion to PGE2 at 10 uM incubated 15 mins prior to substrate addition measured after 1 min by EIA
[3] = target: T1, Prostaglandin E synthase (Homo sapiens); assay: Competitive inhibition of full-length microsomal PGES-1 (unknown origin) expressed in Escherichia coli Rosetta(DE3) using PGH2 as substrate incubated for 5 mins prior to substrate addition relative to control in presence of increased substrate concentration
[4] = target: T1, Prostaglandin E synthase (Homo sapiens); assay: Competitive inhibition of full-length microsomal PGES-1 (unknown origin) expressed in Escherichia coli Rosetta(DE3) using PGH2 as substrate incubated for 5 mins prior to substrate addition relative to control
[5] = target: T2, Polyunsaturated fatty acid 5-lipoxygenase (Homo sapiens) (UniProt P09917); assay: Inhibition of 5-LOX-mediated LTB4 formation in human whole blood at 10 uM incubated for 20 mins prior to substrate addition measured after 0.5 hrs by EIA in presence of calcium ionophore A23187
T2 sequence (whole entry): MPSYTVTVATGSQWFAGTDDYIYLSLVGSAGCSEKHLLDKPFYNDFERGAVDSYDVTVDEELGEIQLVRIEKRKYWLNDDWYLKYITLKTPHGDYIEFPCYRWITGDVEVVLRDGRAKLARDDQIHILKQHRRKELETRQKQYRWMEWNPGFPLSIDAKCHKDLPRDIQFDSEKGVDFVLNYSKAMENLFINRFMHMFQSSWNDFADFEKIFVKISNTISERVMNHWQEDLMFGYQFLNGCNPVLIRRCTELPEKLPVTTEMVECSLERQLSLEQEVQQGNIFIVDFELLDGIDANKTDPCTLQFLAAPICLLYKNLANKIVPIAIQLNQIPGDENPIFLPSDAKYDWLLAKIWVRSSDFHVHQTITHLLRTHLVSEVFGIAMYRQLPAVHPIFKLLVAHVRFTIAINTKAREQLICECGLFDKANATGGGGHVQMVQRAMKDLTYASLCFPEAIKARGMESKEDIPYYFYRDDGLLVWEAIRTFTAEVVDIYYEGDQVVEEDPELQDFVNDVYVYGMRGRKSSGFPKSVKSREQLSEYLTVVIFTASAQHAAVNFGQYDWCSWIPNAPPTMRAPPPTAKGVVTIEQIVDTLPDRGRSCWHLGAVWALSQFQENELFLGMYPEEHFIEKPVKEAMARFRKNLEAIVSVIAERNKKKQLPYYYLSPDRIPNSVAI
Summary of the method: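 Human whole blood was stimulated with calcium ionophore A23187 (final 20 μg/mL) for 0.5 h at 37 °C to induce LTB4 formation. Compounds were tested at 10 μM.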

[6] = target: T1, Prostaglandin E synthase (Homo sapiens); assay: Competitive inhibition of full-length microsomal PGES-1 (unknown origin) expressed in Escherichia coli Rosetta(DE3) using PGH2 as substrate preincubated for 15 mins relative to control in presence of higher glutathione disulfide concentration
Summary of the method: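 This GSSG control repeated the cofactor competition setup, with added GSH replaced by GSSG at the same final mass-volume percentage. 2.5 mM GSH was always present, and PGH2 was 17 μM. Preincubation was 15 min at 4 °C. Zero inhibition was set from the GSH activity curve, and PGE2 was read by EIA. Mean ± SEM, n = 3.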

Prostaglandin E synthase [7] = target: T3, Prostaglandin E synthase (Homo sapiens, UniProt O14684); assay: Inhibition of PGES-1 in human whole blood assessed as LPS-induced PGE2 formation incubated for 15 mins prior to LPS addition measured after 24 hrs by EIA
T3 sequence (O14684 whole entry): T1 sequence (whole entry)
Summary of the method: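 Fresh heparinized blood came from healthy volunteers free of NSAIDs for at least 14 days. It was preincubated 15 min at 37 °C with compound or DMSO vehicle. LPS (final 100 μg/mL) was then added for 24 h at 37 °C. Plasma was obtained by centrifugation at 4 °C, and PGE2 was read by EIA.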

Prostaglandin E synthase [8] = target: T3, Prostaglandin E synthase; assay: Inhibition of full-length microsomal PGES-1 (unknown origin) expressed in Escherichia coli Rosetta(DE3) using PGH2 as substrate assessed as inhibition of PGH2 conversion to PGE2 incubated 15 mins prior to substrate addition measured after 1 min by EIA
Summary of the method: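 Reactions used 2.5 mM cofactor and 17 μM PGH2 for 1 min at 4 °C, then were stopped, and PGE2 was quantified by EIA. IC50 came from dose-response curves. Mean ± SEM, n = 3.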

[9] = target: T2, Polyunsaturated fatty acid 5-lipoxygenase (Homo sapiens); assay: Inhibition of 5-LOX (unknown origin) at 10 uM by human whole blood LTB4 assay
[10] = test system: Prostaglandin G/H synthase 2 (COX-2); assay: Inhibition of COX-2 (unknown origin)-mediated TMPD oxidation using PGG2 as substrate at 100 uM incubated 15 mins prior to substrate addition measured after 36 secs by spectrophotometric analysis; settings: Homo sapiens
[11] = test system: Prostaglandin G/H synthase 1 (COX-1); assay: Inhibition of COX-1 (unknown origin)-mediated TMPD oxidation using PGG2 as substrate at 100 uM incubated 15 mins prior to substrate addition measured after 36 secs by spectrophotometric analysis; settings: Homo sapiens
[12] = target: T1, Prostaglandin E synthase (Homo sapiens); assay: Competitive inhibition of full-length microsomal PGES-1 (unknown origin) expressed in Escherichia coli Rosetta(DE3) using PGH2 as substrate preincubated for 15 mins relative to control in presence of 25 mM of cofactor GSH
[13] = target: T1, Prostaglandin E synthase (Homo sapiens); assay: Competitive inhibition of full-length microsomal PGES-1 (unknown origin) expressed in Escherichia coli Rosetta(DE3) using PGH2 as substrate preincubated for 15 mins relative to control in presence of 2.5 mM of cofactor GSH

inhibition [1] [%]	inhibition [2] [%]	inhibition [3] [%]	inhibition [4] [%]	inhibition [5] [%]	inhibition [6]	IC50 (Prostaglandin E synthase [7]) [nM]	IC50 (Prostaglandin E synthase [8]) [nM]	inhibition [9] [%]	inhibition [10] [%]	inhibition [11] [%]	inhibition [12] [%]	inhibition [13] [%]	SMILES
50	–	–	–	–	–	–	–	–	–	–	–	–	Cc1ccc2oc(-c3cccc(NC(=O)c4ccccc4[N+](=O)[O-])c3)nc2c1
–	10	–	–	–	–	–	–	–	–	–	–	–	CCOc1cc(/C=C2/C(=O)N(c3ccc(Cl)cc3)N=C2C)ccc1OCC(=O)O
–	–	0	> 60	< 1	Active	6500	2	< 1	12.9	< 1	< 15	80	CCOC(=O)C1=C(C)N=c2s/c(=C\c3ccc(-c4ccc(Cl)c(C(=O)O)c4)o3)c(=O)n2C1c1ccccc1Cl (stereo not given)
–	–	0	> 60	< 1	Active	3800	1.8	< 1	14.7	< 1	< 15	80	O=C(O)CN1C(=O)/C(=C2/C(=O)N(CC(=O)O)c3ccccc32)SC1=S
–	–	0	> 60	< 1	Active	300	4	20	< 1	2.1	< 15	80	COc1ccc(-c2nnc(SCC(=O)c3ccc4c(c3)Cc3ccccc3-4)nc2-c2ccc(OC)cc2)cc1
